The subject of data set [1] is CCRF-CEM. Briefly: Antiproliferative activity against human CCRF-CEM cells assessed as growth inhibition at 1 uM after 24 to 96 hrs by spectrophotometry. It counts as functional, cell-based. In short, it runs like this: (§1)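 CellTiter 96 AQueous One (MTS) proliferation assay. Cells grown at 37 °C, 5% CO2, 10% FBS plus 1% penicillin-streptomycin. Medium was RPMI for CCRF-CEM and EMEM for MDA-MB-468, SK-OV-3 and HT-29. Compound at 1 μM in 4% DMSO, triplicate wells, incubated 24-120 h, then 1 h with reagent. A490 read. Survival % = (treated − medium)/(control − medium) × 100.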

In data set [2] the test system is MDA-MB-468. Briefly: Antiproliferative activity against human MDA-MB-468 cells assessed as growth inhibition at 1 uM after 24 hrs by spectrophotometry. It counts as functional, cell-based. In short, it runs like this:
as §1

Data set [3] deals with SK-OV-3. Nature of the data set: Antiproliferative activity against human SKOV3 cells assessed as growth inhibition at 1 uM after 24 to 96 hrs by spectrophotometry. It counts as functional, cell-based. In short, it runs like this: as §1
A further data set concerns HT-29. Nature of the data set: Antiproliferative activity against human HT-29 cells assessed as growth inhibition at 1 uM after 120 hrs by spectrophotometry relative to control. Type of data set: functional. The note with it: for inhibition of growth at 1 µM: HT-29, 120 h, read-out: GI. A digest of the protocol:
as §1

Data set [4] in a line: n-Octanol-water partition coefficient, log P of the compound by shake flask method. Type of data set: physicochemical. A digest of the protocol: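 Shake-flask method. 100 µg of derivative partitioned between 300 µL 1-octanol and 300 µL distilled water, shaken 30 min, phases left to separate. Each phase quantified by UV spectroscopy against a standard spectrum. P = octanol/water concentration ratio, reported as Log P. Mean of three runs.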

Data set [5] has as its system MDA-MB-468. Briefly: Antiproliferative activity against human MDA-MB-468 cells assessed as growth inhibition at 1 uM after 96 hrs by spectrophotometry relative to control. Type of data set: functional. The note with it: MDA-MB-468, 96 h, read-out: GI. A digest of the protocol:
as §1

Data set [6] deals with SK-OV-3. Briefly: Antiproliferative activity against human SKOV3 cells assessed as growth inhibition at 1 uM after 96 hrs by spectrophotometry relative to control. It counts as functional. The note with it: SK-OV-3, 96 h, read-out: GI. In short, it runs like this:
as §1

Data set [7] concerns CCRF-CEM. Nature of the data set: Antiproliferative activity against human CCRF-CEM cells assessed as growth inhibition at 1 uM after 96 hrs by spectrophotometry relative to control. The note with it: read-out: GI. It counts as functional. A digest of the protocol:
as §1

Activity calls are given as the source filed them. The calls are words filed in the database; no cut-off is given here.

What is called logP is the decadic logarithm of the partition coefficient of the neutral form, usually between octanol and water. Low readings indicate a more hydrophilic compound, high ones a more lipophilic compound.

Consider `CCCCCCCCCCCCCCCC(=O)N[C@H]1C[C@H](O[C@H]2C[C@](O)(C(=O)CO)Cc3c(O)c4c(c(O)c32)C(=O)c2c(OC)cccc2C4=O)O[C@@H](C)[C@H]1O`, for which the “growth inhibition (GI)” value in the data set with CCRF-CEM [1] and in the data set with MDA-MB-468 [2] was “inactive” throughout. Also, the “growth inhibition (GI)” value with SK-OV-3 [3] and with HT-29 was “Active” in each case.

Consider `COc1cccc2c1C(=O)c1c(O)c3c(c(O)c1C2=O)C[C@@](O)(C(=O)CO)C[C@@H]3O[C@H]1C[C@H](NC(C)=O)[C@H](O)[C@H](C)O1`, for which the “growth inhibition (GI)” value in the data set on CCRF-CEM [1] and in the data set with MDA-MB-468 [2] was “inactive” in each case. Moreover, the logP in data set [4] was found to be 1.18. Moreover, the “growth inhibition (GI)” value in the data set on SK-OV-3 [3] and in the data set with HT-29 was “Active” throughout.

In the case of `CCCCCCCCCC(=O)N[C@H]1C[C@H](O[C@H]2C[C@](O)(C(=O)CO)Cc3c(O)c4c(c(O)c32)C(=O)c2c(OC)cccc2C4=O)O[C@@H](C)[C@H]1O`, the “growth inhibition (GI)” value with CCRF-CEM [1] and with MDA-MB-468 [2] was “inactive” each time. Further, the “growth inhibition (GI)” value with SK-OV-3 [3] and in the data set with HT-29 was “Active” in each case.

Take `CCCCCCCCCCCC(=O)N[C@H]1C[C@H](O[C@H]2C[C@](O)(C(=O)CO)Cc3c(O)c4c(c(O)c32)C(=O)c2c(OC)cccc2C4=O)O[C@@H](C)[C@H]1O`: the inhibition of growth at 1 µM in the data set with MDA-MB-468 [5] is 38%; with SK-OV-3 [6], 58%; in the data set on HT-29, 64%. Further, the “growth inhibition (GI)” value with CCRF-CEM [1] and in the data set on MDA-MB-468 [2] was “inactive” throughout.

For `CCCCCCCC(=O)N[C@H]1C[C@H](O[C@H]2C[C@](O)(C(=O)CO)Cc3c(O)c4c(c(O)c32)C(=O)c2c(OC)cccc2C4=O)O[C@@H](C)[C@H]1O`, the “growth inhibition (GI)” value with CCRF-CEM [1] and in the data set with MDA-MB-468 [2] was “inactive” in each case. Also, the “growth inhibition (GI)” value in the data set on SK-OV-3 [3] and with HT-29 was “Active” each time.

Consider `CCSCCCCCCCCCCCC(=O)N[C@H]1C[C@H](O[C@H]2C[C@](O)(C(=O)CO)Cc3c(O)c4c(c(O)c32)C(=O)c2c(OC)cccc2C4=O)O[C@@H](C)[C@H]1O`, for which the “growth inhibition (GI)” value in the data set on CCRF-CEM [1] and with MDA-MB-468 [2] was “inactive” throughout.

In the case of `CCCCCCCCCCCCCCCCCC(=O)N[C@H]1C[C@H](O[C@H]2C[C@](O)(C(=O)CO)Cc3c(O)c4c(c(O)c32)C(=O)c2c(OC)cccc2C4=O)O[C@@H](C)[C@H]1O`, the “growth inhibition (GI)” value with CCRF-CEM [1] and in the data set on MDA-MB-468 [2] was “inactive” in each case. In addition, the “growth inhibition (GI)” value with SK-OV-3 [3] and with HT-29 was “Active” each time.

Regarding `CCCCCCCCCCCCCC(=O)N[C@H]1C[C@H](O[C@H]2C[C@](O)(C(=O)CO)Cc3c(O)c4c(c(O)c32)C(=O)c2c(OC)cccc2C4=O)O[C@@H](C)[C@H]1O`, the inhibition of growth at 1 µM in the data set with MDA-MB-468 [5] came to 31%; with SK-OV-3 [6], 50%; in the data set on CCRF-CEM [7], 27%; in the data set on HT-29, 41%. The “growth inhibition (GI)” value with MDA-MB-468 [2] is “inactive”.

Compound `COc1cccc2c1C(=O)c1c(O)c3c(c(O)c1C2=O)C[C@@](O)(C(=O)CO)C[C@@H]3O[C@H]1C[C@H](N)[C@H](O)[C@H](C)O1` [DOXORUBICIN] registered a logP in data set [4] of 0.6.

As for `CCCCCCCCCCCCCCCCCCCC(=O)N[C@H]1C[C@H](O[C@H]2C[C@](O)(C(=O)CO)Cc3c(O)c4c(c(O)c32)C(=O)c2c(OC)cccc2C4=O)O[C@@H](C)[C@H]1O`, the “growth inhibition (GI)” value in the data set on CCRF-CEM [1] and with MDA-MB-468 [2] was “inactive” throughout. Further, the “growth inhibition (GI)” value in the data set with SK-OV-3 [3] and with HT-29 was “Active” each time.

These data come from ChEMBL document CHEMBL1955851, “Fatty acyl amide derivatives of doxorubicin: synthesis and in vitro anticancer activities” (Eur J Med Chem, 2011).
